Compound activity as filed in PubChem.
OXTR agonist: agonists of human oxytocin receptor | AID 2435 | 0.32% of 320,000 active | activation, % at 3 µM | CHO-OTR cells, Fluo-8 calcium fluorescence; normalized: DMSO 0%, oxytocin 100%;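 active = activation above the mean of all tested compounds plus 3 SD, cutoff set per screening run, cut at about 20% in these data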;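 also: peak over basal fluorescence ratio from a 100 s FLIPR kinetic read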
Target sequence (P30559 whole entry, looked up): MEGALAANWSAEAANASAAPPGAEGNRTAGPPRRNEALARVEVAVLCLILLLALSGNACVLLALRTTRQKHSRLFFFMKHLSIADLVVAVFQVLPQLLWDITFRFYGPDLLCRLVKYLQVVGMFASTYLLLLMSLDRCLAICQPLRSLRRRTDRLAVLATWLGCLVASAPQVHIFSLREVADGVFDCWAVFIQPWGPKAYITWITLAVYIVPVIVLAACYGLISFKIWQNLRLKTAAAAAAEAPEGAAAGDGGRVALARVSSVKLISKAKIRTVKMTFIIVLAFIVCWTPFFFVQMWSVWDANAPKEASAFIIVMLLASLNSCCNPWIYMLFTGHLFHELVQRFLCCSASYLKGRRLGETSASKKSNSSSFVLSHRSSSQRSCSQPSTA
TAAR1 ag: agonists of human TAAR1 | Q96RJ0 | CHO RD-HGA16 TAAR1, Fluo-8 calcium fluorescence; vehicle wells 0%, saturating PEA agonist 100% | activation, % at 3 µM | 0.99% of 360,000 active;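 active = activation above the mean activation of all test compounds in the run plus 3 SD, cut at about 38% in these data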
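Test system: RD-HGA16 (CHO) cells co-expressing Gα16 and hTAAR1 | Doses: Single dose, 3 µM | Schedule: 17-24 h seeding, 75 min 37 °C dye, 30 min RT | Evaluation: % activation from peak over basal fluorescence ratio, DMSO-to-PEA scaled | Technique: Kinetic Fluo-8 calcium fluorescence | Benchmarks: Low control DMSO, high control PEA (EC100)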
V1aR counter: counter-screen for oxytocin receptor agonists: human V1a receptor agonists; CHO-V1R cells, Fluo-8 calcium fluorescence, agonist mode; 0% DMSO, 100% 3 nM vasopressin; activation, % at 3 µM; 0.25% of 320,000 active;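 active = activation above the mean activation of all tested compounds plus 3 SD, per screening run, cut at about 20% in these data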;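 also: signal is peak over basal fluorescence ratio across a 100 second FLIPR read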
Target sequence (P37288 whole entry, looked up): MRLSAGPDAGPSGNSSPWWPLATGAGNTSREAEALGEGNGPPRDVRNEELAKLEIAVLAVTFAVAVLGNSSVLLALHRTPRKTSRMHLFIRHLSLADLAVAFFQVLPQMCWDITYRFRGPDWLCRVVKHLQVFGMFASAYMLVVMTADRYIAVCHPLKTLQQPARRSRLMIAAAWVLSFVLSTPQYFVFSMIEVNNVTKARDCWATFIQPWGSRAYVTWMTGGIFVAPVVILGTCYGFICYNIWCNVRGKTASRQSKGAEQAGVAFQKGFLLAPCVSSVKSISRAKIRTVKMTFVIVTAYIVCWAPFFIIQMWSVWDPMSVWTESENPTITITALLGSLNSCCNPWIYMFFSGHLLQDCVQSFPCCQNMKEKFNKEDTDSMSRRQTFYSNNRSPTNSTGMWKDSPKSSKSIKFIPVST
TAAR1 antag: antagonists of human TAAR1 | CHO RD-HGA16 TAAR1, Fluo-8 calcium fluorescence, antagonist | 1.5% of 360,000 active | Q96RJ0 | inhibition, % at 3 µM;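 active = inhibition above a per-plate cutoff, the mean inhibition of test compounds on that plate plus 3 SD, cut at about 49% in these data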;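 also: 0% = DMSO plus EC80 beta-PEA response and 100% = DMSO alone without agonist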
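Test system: CHO RD-HGA16 cells bearing hTAAR1 | Reagent: β-PEA, EC80 | Compound dosing: 3 µM, single point | Schedule: Dye loading 75 min at 37 °C, then 30 min room temperature | Signal: Calcium fluorescence with Fluo-8 | Evaluation: Percent inhibition of PEA-evoked calcium signal, max/basal emission ratio | Control set: DMSO-only wells and EC80 β-PEA-stimulated wells | Repeats: Singlicate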
OXTR potentiate: potentiators of human oxytocin receptor. CHO-OTR cells, Fluo-8 calcium fluorescence, potentiator mode; 0% = oxytocin EC15, 100% = EC100. activation, % at 3 µM. 0.061% of 320,000 active. AID 2445;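 active = activation above that plate's cutoff, the mean activation of tested compounds plus 3 SD, cut at about 6.6% in these data, passing the limit was not always enough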;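 also: 100% uses oxytocin at 75 nM as the full agonist control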
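System: human OTR in CHO cells / Also added: sub-maximal oxytocin, roughly EC15 / Control set: EC15 oxytocin low, 75 nM oxytocin high / Schedule: 6 min compound pre-incubation at room temperature, 100 s kinetic read / Compound: single-point 3.0 µM / Replication: singlicate / Technique: Fluo-8 calcium dye fluorescence / Read-out basis: % activation of max/min ratio relative to oxytocin controls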
OXTR agonist cf: confirmation of human oxytocin receptor agonists; AID 434963; activation, % at 3 µM; shares compounds with OXTR agonist; 20% of 390 active; CHO-OTR cells, Fluo-8 calcium fluorescence, agonist;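 active = mean activation above about 20% derived from the earlier single-dose screen, limit read from the data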;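 also: peak over minimum fluorescence ratio per well during a 100 second FLIPR read; 0% = DMSO alone and 100% = oxytocin high control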
V1R ag counter 3x: activates V1a receptor in oxytocin agonist counter-screen; 10% of 390 active; shares compounds with OXTR agonist; CHO-V1R cells, Fluo-8 calcium fluorescence; activation, % at 3 µM; AID 434991;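 active = mean activation over triplicate exceeds the hit threshold set in the earlier primary screen, cut at about 20% in these data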;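 also: peak over basal fluorescence ratio within a 100 second read; 0% = DMSO alone and 100% = 3 nM vasopressin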
OXTR pot confirm: human OXTR potentiation, confirmation; shares compounds with OXTR potentiate; CHO-OTR cells, Fluo-8 calcium fluorescence; scaled from low-dose to maximal oxytocin; activation, % at 3 µM; 180 tested, under 10 active;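 active = mean percent activation over triplicates above a cutoff set from solvent-only control plates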;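 also: compounds tested in the presence of an EC15 dose of oxytocin; 0% = EC15 oxytocin with DMSO and 100% = EC100 oxytocin with DMSO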
V1aR agonist cf: confirmation of human vasopressin V1a receptor agonists; AID 434964; 20% of 180 active; CHO-V1R cells, Fluo-8 calcium fluorescence, agonist; shares compounds with V1aR counter; activation, % at 3 µM;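 active = average activation exceeds primary screen hit cutoff, cut at about 21% in these data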;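 also: peak over basal fluorescence ratio during a 100 s FLIPR read; 0% = DMSO only wells and 100% = 3 nM vasopressin wells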
OXTR counter: counter-screen for V1a receptor agonists: oxytocin receptor agonists; 10% of 180 active; activation, % at 3 µM; CHO-OTR cells, Fluo-8 calcium fluorescence, agonist; AID 434969; shares compounds with V1aR counter;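 active = mean activation over three repeats above the cutoff from the earlier oxytocin receptor agonist screen, cut at about 20% in these data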;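 also: peak over minimum fluorescence ratio within a 100 second FLIPR read; 0% = DMSO only wells and 100% = oxytocin high control wells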
nonsel antag count: nonselective antagonist in TAAR1 antagonist counter-screen | shares compounds with TAAR1 antag | counterscreen cell line, calcium fluorescence, antagonist mode | inhibition, % at 3 µM | 77% of 2,400 active; in the data active = inhibition above about 22%;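 also: CHO-Ga16 host cells stimulated with ATP at an EC80 level; 0% = agonist EC80 plus vehicle and 100% = vehicle without agonist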
TAAR1 antag conf: confirmation of human TAAR1 antagonists; shares compounds with TAAR1 antag; inhibition, % at 3 µM; 40% of 2,400 active; TAAR1-expressing cells, fluorescence antagonist read-out; in the data active = inhibition above about 49%;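 also: CHO-Ga16 host cells challenged with agonist PEA near its EC80; 0% = agonist at EC80 plus vehicle and 100% = vehicle with no agonist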
Ga16 ag counter: nonselective Ga16 agonist in TAAR1 antagonist counter-screen. shares compounds with TAAR1 antag. Ga16-expressing cells, calcium fluorescence, agonist counterscreen. activation, % at 3 µM. 18% of 2,400 active. AID 651953; in the data active = activation above about 12%;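 also: 0% = vehicle wells and 100% = saturating stimulus response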
TAAR1 ag count: TAAR1 agonism, antagonist counter-screen; shares compounds with TAAR1 antag; activation, % at 3 µM; AID 651955; hTAAR1 cell line, fluorescence activation, agonist mode; 2% of 2,400 active; in the data active = activation above about 37%;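 also: CHO cells stably expressing TAAR1 with calcium dye readout; 0% = DMSO vehicle and 100% = full agonist response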
* marks the source's active call; other numbers are inactive results; · = no result shown. A selection: hits, their analogues and other compounds. The true share with any hit is near 2.3%.

SMILES	OXTR agonist	TAAR1 ag	V1aR counter	TAAR1 antag	OXTR potentiate	others
CCOCCCn1c(N)c(C(=O)Nc2sc3c(c2C(=O)OC)CCCC3)c2nc3ccccc3nc21	0	21	0	64*	-6
CC(C)CCC1(CCO)C(=O)NC(=S)NC1=O	·	2	·	-27	·
C[C@]12CC[C@H](O)C[C@H]1CC[C@@H]1[C@@H]2CC[C@]2(C)C(=O)CC[C@@H]12	0	2	1	5	-5
Clc1ccc(C(c2ccccc2)c2ncc[nH]2)cc1 (stereo not given)	1	33	3	-4	0
Cc1cccc(C)c1-n1nnnc1C(c1cc2ccccc2o1)N1CCC(n2c(=O)[nH]c3ccccc32)CC1 (stereo not given)	·	0	·	37	·
O=c1[nH]c2ccccc2n1C1CCN(C(c2cc3ccccc3o2)c2nnnn2Cc2ccccc2)CC1 (stereo not given)	·	12	·	62*	·	nonsel antag count=28*;TAAR1 antag conf=53*;Ga16 ag counter=7;TAAR1 ag count=12
Cc1cc(C(=O)OC(C)C(=O)Nc2ccccc2)c(C)n1C1CC1 (stereo not given)	·	-1	·	-39	·
COc1cccc(C(c2nnnn2-c2c(C)cccc2C)N2CCC(n3c(=O)[nH]c4ccccc43)CC2)c1OC (stereo not given)	·	1	·	31	·
COc1cccc(NC(=O)[C@@H](NC(=O)N2C[C@H]3C[C@@H](C2)c2cccc(=O)n2C3)C(C)C)c1	3	3	0	-4	11*	OXTR pot confirm=-1
CC(C)C12CN3CCN(CC(C3)/C1=N\O)C2	1	-3	0	108*	-4	nonsel antag count=5;TAAR1 antag conf=10;Ga16 ag counter=0;TAAR1 ag count=0
CC1CCN(CC(=O)c2ccc3c(c2)OCCO3)CC1	0	0	0	-8	-8
CN1CCN(c2ccc([N+](=O)[O-])c(SCCO)c2)CC1	4	1	0	-9	12*	OXTR pot confirm=-8
COc1ccc(-n2nnnc2C(c2ccnc3ccccc23)N2CCC(n3c(=O)[nH]c4ccccc43)CC2)cc1 (stereo not given)	·	17	·	18	·
Cc1ccc2c(c1)C1CN(C)CCC1N2C(=O)Nc1cccc(Cl)c1 (stereo not given)	30*	34	20	22	-12	OXTR agonist cf=8;V1R ag counter 3x=5
CN1CCN(CC(=O)Nc2ccc([N+](=O)[O-])cc2C(=O)c2ccccc2)CC1	-1	5	-1	104*	-7	nonsel antag count=2;TAAR1 antag conf=-1;Ga16 ag counter=1;TAAR1 ag count=4
O=c1[nH]c2ccccc2n1C1CCN(Cc2ccc(-c3[nH]c4cc5ncnc5cc4nc3-c3ccccc3)cc2)CC1	·	5	·	67*	·	nonsel antag count=21;TAAR1 antag conf=40;Ga16 ag counter=6;TAAR1 ag count=12
COc1ccc(CC(C)NCCC(c2ccccc2)c2ccccc2)cc1 (stereo not given)	21*	42*	12	43	-18	OXTR agonist cf=9;V1R ag counter 3x=4
C#C[C@]1(O)CCC2C3C(CC[C@@]21C)[C@@]1(C)CC[C@@H](O)CC1=C[C@H]3O (stereo not given in full)	1	0	0	4	-1
CCCCn1nnnc1C(CCc1ccccc1)N1CCC(n2c(=O)[nH]c3ccccc32)CC1 (stereo not given)	·	11	·	67*	·	nonsel antag count=19;TAAR1 antag conf=45;Ga16 ag counter=7;TAAR1 ag count=27
Cc1cc(N2CCNC[C@H]2C)ccc1N1CCN[C@H](C)C1	·	1	·	-25	·
O=C(O)C(Cl)(Cl)Cl	0	0	0	0	-7
CN[C@@H]1C[C@@H](c2ccc(Cl)c(Cl)c2)c2ccccc21	28*	·	16	·	-4
Cc1[nH]c2ccc(OC(F)(F)F)cc2c1CCNCc1cccc([N+](=O)[O-])c1	20*	44*	10	49*	-7	OXTR agonist cf=13;V1R ag counter 3x=8
Cc1cnc[nH]1	1	1	0	14	-3
Cc1cc(C)cc(N2C(=O)NC(=O)/C(=C\c3cccn3-c3ccccc3)C2=O)c1	-2	43*	0	47	-7
SMILES	OXTR agonist	TAAR1 ag	V1aR counter	TAAR1 antag	OXTR potentiate	others
O=C1NC(=O)C(Cc2ccccc2)(Cc2ccccc2)C(=O)N1Cc1ccccc1	·	0	·	60*	·	nonsel antag count=13;TAAR1 antag conf=35;Ga16 ag counter=1;TAAR1 ag count=4
CC1CCCC(C)N1/N=C/c1c[nH]c2ccc(Br)cc12 (stereo not given)	10	33	1	-3	-7
CCOc1cc2c(cc1OCC)-n1cccc1C(c1cc(C)c(OC)cc1C)NC2 (stereo not given)	2	2	29*	-5	-5	V1aR agonist cf=0;OXTR counter=0
O=P(Oc1ccccc1)(Oc1ccccc1)C(Nc1ccccc1)c1ccccc1 (stereo not given)	-1	1	1	88*	-1	nonsel antag count=25*;TAAR1 antag conf=57*;Ga16 ag counter=3;TAAR1 ag count=4
CC(C)CC12CN3CCN(CC(C3)/C1=N/O)C2	1	4	0	-5	1
CC1CCCN(CC(=O)c2ccc(Cl)c(Cl)c2)C1 (stereo not given)	-1	42*	-1	6	-6
OC1CN2CCCC(O)C2C1O (stereo not given)	·	1	·	-9	·
CCOC(=O)CC(SP1(=S)OCC2(CC=CCC2)CO1)C(=O)OCC (stereo not given)	·	8	·	70*	·	nonsel antag count=39*;TAAR1 antag conf=61*;Ga16 ag counter=9;TAAR1 ag count=7
O=C(O)COc1ccc(Cl)cc1Cl	0	1	0	-8	-4
Cn1c2ccccc2c2c(C(=O)N3CCC4(CC3)OCCO4)cn(C3CCCC3)c(=O)c21	-2	20	5	56*	-15	nonsel antag count=23*;TAAR1 antag conf=42;Ga16 ag counter=10;TAAR1 ag count=9
O=C(CN1CCOCC1)NCC(=O)Nc1ccc(Br)cc1C(=O)c1ccccc1	0	2	0	21	-8
